Converted amounts (≈) assume the structure as drawn.
Assays:
Format in all cases: functional
[1] = system: Mycobacterium tuberculosis; test: Growth inhibition of Mycobacterium tuberculosis H37Rv ATCC 27294 after 5 to 8 days by microplate alamar blue assay
[2] = system: Mycobacterium tuberculosis; test: Antimycobacterial activity against Mycobacterium tuberculosis H37Rv ATCC 27294 after 5 to 8 days by microplate alamar blue assay
[3] = system: Mycobacterium tuberculosis; test: Antimycobacterial activity against Mycobacterium tuberculosis
In short: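 Radiometric BACTEC 460 assay in 7H12 broth (BACTEC-12B, 4 mL) with M. tuberculosis H37Rv ATCC 27294. Inoculum came from 7H9/glycerol/0.05% Tween 80 cultures at OD550 0.45–0.55, diluted to reach GI 999 in five days. Compounds were from 1 mg/mL DMSO stocks, with DMSO controls. GI was read daily at 37 °C, 5–8 days. % inhibition = [1 − (GI test/GI control)] × 100. MIC was set against a 1:100 diluted control.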

[4] = Mycobacterium tuberculosis, H37Rv ATCC 27294

Row | Compound | growth inhibition (GI) [1] [%] | MIC99 [2, 4] [µg/mL] | MIC [3] [µg/mL] | MIC97 [2] [µg/mL] | MIC95 [2, 4] [µg/mL]
1 | O=C1Nc2ccccc2C(=O)/C1=N/Nc1ccccc1 | 97 | < 6.25 |  |  | 
2 | O=C1Nc2cc([N+](=O)[O-])ccc2C(=O)/C1=N/Nc1ccc(Br)cc1 | 100 | < 6.25 |  |  | 
3 | O=C1Nc2cc([N+](=O)[O-])ccc2C(=O)/C1=N/Nc1ccccc1-c1ccccc1 | 100 | < 6.25 |  |  | 
4 | Cc1c(Cl)cccc1N/N=C1\C(=O)Nc2cc([N+](=O)[O-])ccc2C1=O | 98 | < 6.25 |  |  | 
5 | O=C1Nc2ccc(Cl)cc2C(=O)/C1=N/Nc1ccc(Cl)cc1 | 98 | < 6.25 |  |  | 
6 | Cc1cccc(N/N=C2\C(=O)Nc3c(cccc3[N+](=O)[O-])C2=O)c1 | 95 | < 6.25 |  |  | 
7 | CN1C(=O)/C(=N\Nc2ccccc2[N+](=O)[O-])C(=O)c2ccccc21 | 94 | < 6.25 |  |  | 
8 | O=C1Nc2c(ccc(Cl)c2Cl)C(=O)/C1=N/Nc1ccc([N+](=O)[O-])cc1 | 89 | < 6.25 |  |  | 
9 | O=C1Nc2c(ccc(Cl)c2Cl)C(=O)/C1=N/Nc1ccccc1 | 85 | < 6.25 |  |  | 
10 | O=C1Nc2c(cccc2[N+](=O)[O-])C(=O)/C1=N/Nc1cccc(Cl)c1 | 82 | < 6.25 |  |  | 
11 | O=C1Nc2c(cccc2[N+](=O)[O-])C(=O)/C1=N/Nc1ccccc1[N+](=O)[O-] | 80 | < 6.25 |  |  | 
12 | O=C1Nc2c(cccc2[N+](=O)[O-])C(=O)/C1=N/Nc1ccc(Cl)c(Cl)c1 | 79 | < 6.25 |  |  | 
13 | Cc1cccc(N/N=C2\C(=O)Nc3cc(Cl)ccc3C2=O)c1 | 70 | < 6.25 |  |  | 
14 | O=C1Nc2cc([N+](=O)[O-])ccc2C(=O)/C1=N/Nc1ccc(Cl)c(F)c1 | 70 | < 6.25 |  |  | 
15 | O=C1Nc2ccc(Cl)cc2C(=O)/C1=N/Nc1ccccc1[N+](=O)[O-] | 64 | < 6.25 |  |  | 
16 | O=C1Nc2c(cccc2[N+](=O)[O-])C(=O)/C1=N/Nc1ccc(Cl)cc1 | 61 | < 6.25 |  |  | 
17 | O=C1Nc2c(cccc2[N+](=O)[O-])C(=O)/C1=N/Nc1cccc([N+](=O)[O-])c1 | 60 | < 6.25 |  |  | 
18 | O=C1Oc2ccc3ccccc3c2C(=O)/C1=N/Nc1ccc([N+](=O)[O-])cc1 | 94 | < 6.25 |  |  | 

Row | Compound | growth inhibition (GI) [1] [%] | MIC99 [2, 4] [µg/mL] | MIC [3] [µg/mL] | MIC97 [2] [µg/mL] | MIC95 [2, 4] [µg/mL]
19 | O=C1Oc2ccc3ccccc3c2C(=O)/C1=N/Nc1ccc(Cl)cc1 | 88 | < 6.25 |  |  | 
20 | Cc1cccc(N/N=C2\C(=O)Oc3ccc4ccccc4c3C2=O)c1C | 64 | < 6.25 |  |  | 
21 | O=C1Oc2ccc3ccccc3c2C(=O)/C1=N/Nc1ccccc1 | 62 | < 6.25 |  |  | 
22 | Cc1cc(C)cc(N/N=C2\C(=O)Oc3ccc4ccccc4c3C2=O)c1 | 58 | < 6.25 |  |  | 
23 | COc1ccc(N/N=C2\C(=O)Oc3ccc4ccccc4c3C2=O)cc1 | 55 | < 6.25 |  |  | 
24 | O=C1Oc2ccc(-c3ccccc3)cc2C(=O)/C1=N/Nc1ccccc1[N+](=O)[O-] | 25 | < 6.25 |  |  | 
25 | Cc1cccc(N/N=C2\C(=O)Oc3ccc(-c4ccccc4)cc3C2=O)c1 | 23 | < 6.25 |  |  | 
26 | O=C1Oc2ccc(-c3ccccc3)cc2C(=O)/C1=N/Nc1c(Cl)cccc1Cl | 23 | < 6.25 |  |  | 
27 | O=C1Oc2ccc(-c3ccccc3)cc2C(=O)/C1=N/Nc1cccc(F)c1Cl | 19 | < 6.25 |  |  | 
28 | O=C1Oc2ccc(-c3ccccc3)cc2C(=O)/C1=N/Nc1ccc(F)cc1 | 18 | < 6.25 |  |  | 
29 | Cc1ccccc1N/N=C1\C(=O)Oc2ccc(-c3ccccc3)cc2C1=O | 17 | < 6.25 |  |  | 
30 | CC(=O)c1c(C)[nH]c(C(=O)N/N=C/c2ccc(C)cc2)c1C | 92 | < 6.25 |  |  | 
31 | CC(=O)c1c(C)[nH]c(C(=O)N/N=C/c2ccc([N+](=O)[O-])cc2)c1C | 32 | < 6.25 |  |  | 
32 | CC(=O)c1c(C)[nH]c(C(=O)N/N=C/c2cccc(Cl)c2)c1C | 29 | < 6.25 |  |  | 
33 | CC(=O)c1c(C)[nH]c(C(=O)N/N=C/c2cccc([N+](=O)[O-])c2)c1C | 18 | < 6.25 |  |  | 
34 | CC(=O)c1c(C)[nH]c(C(=O)N/N=C/c2ccc(N(C)C)cc2)c1C | 18 | < 6.25 |  |  | 
35 | CCCc1cc(=O)oc2c3c(c4c(c12)OC(C)(C)C=C4)O[C@H](C)[C@@H](C)[C@@H]3O [CALANOLIDE A] |  |  | 3.13 (≈ 8.45 µM) |  | 
36 | CO[C@H]1/C=C/O[C@@]2(C)Oc3c(C)c(O)c4c(O)c(c(/C=N/N5CCN(C)CC5)c(O)c4c3C2=O)NC(=O)/C(C)=C\C=C\[C@H](C)[C@H](O)[C@@H](C)[C@@H](O)[C@@H](C)[C@H](OC(C)=O)[C@@H]1C [RIFAMPIN] |  |  |  | 0.015 (≈ 0.0182 µM) | 0.25 (≈ 0.304 µM)

Reference: ChEMBL document CHEMBL1806474, “Diversity oriented design of various hydrazides and their in vitro evaluation against Mycobacterium tuberculosis H37Rv strains” (2011)
